# Screens as filed in PubChem.
# Many of the other results were omitted from the sample, so hits are more common in it than they were.
# XBP1 UPR activ: adaptive UPR (XBP1) activation | CHO-XBP1 luciferase reporter, IRE1-XBP1 UPR activation, luminescence; percent of tunicamycin response, DMSO as zero | activation, % at 20 µM | hit rate 0.33% among 330,000 | AID 463104;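 active means versus positive control, 20 µM dose yields 30% or more activation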;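 further: 100% = tunicamycin at 10 µg/mL and 0% = DMSO only wells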
#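 incubation = overnight seeding at 37 °C, 6 h compound treatment at 37 °C | assay system = CHO-XBP1 cells stably carrying IRE1-XBP1-driven luciferase reporter | input = 1000 cells per well | detection = luciferase luminescence | dosing = single point, 20 µM final compound, 1% DMSO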
# Jurkat NFkB inh: lowers PMA/ionomycin-induced NF-kB signal in Jurkat cells; AID 435003; PMA/ionomycin-induced NF-kB luciferase reporter, luminescence; inhibition, % at 4 µM; hit rate 0.53% among 330,000; in the data active means inhibition above about 50%
# CHOP inh: blocks CHOP induction under ER stress. CHO-K1 CHOP-promoter luciferase, tunicamycin-induced, 15-18 h. inhibition, % at 10 µM. hit rate 3.8% among 220,000;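 active means compounds that reduced the stress-induced luciferase reporter signal by more than about 70% of percent inhibition, limit read from the data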;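 further: 0% = tunicamycin plus vehicle and 100% = wells without tunicamycin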
# 697 NFkB inh: lowers PMA/ionomycin-induced NF-kB signal in 697 B cells; 697 B-cell NF-kB luciferase reporter, 16 h; hit rate 0.33% among 330,000; AID 435022; inhibition, % at 4 µM; in the data active means inhibition above about 35%
# CHOP UPR activ: activators of apoptotic arm of unfolded protein response (CHOP). CHO-CHOP luciferase reporter, UPR activation, luminescence; percent of tunicamycin response over DMSO baseline. activation, % at 10 µM. hit rate 0.34% among 330,000;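 active means at 10 µM dose, activation of 40% or more, normalized to positive control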;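 further: 100% = tunicamycin at 10 µg/mL and 0% = DMSO alone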
#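 Test system: CHO-CHOP cells, stable luciferase reporter of PERK-eIF2a-CHOP signalling | Quantity: 500 CHO-CHOP cells per well | Buffer or medium: F12 plus 10% serum | Compound dosing: 10 µM single point, 0.5% DMSO | Schedule: 6 h compound treatment, 37 °C | Signal: Luciferase luminescence | Control set: Tunicamycin high control, DMSO low control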
# * = called active by the depositor; nt = not tested or not shown.
SMILES,XBP1 UPR activ,Jurkat NFkB inh,CHOP inh,697 NFkB inh,CHOP UPR activ
O=C(Cn1cnc2sc(-c3ccccc3)cc2c1=O)NCc1ccccc1,-2,42,58,-24,0
CCCCC(=O)Nc1nn(C)c2nc3c(C)cccc3cc12,-2,4,76*,15,0
CC1CC(=O)Nc2ccccc2N1C(=O)COc1cc(Cl)ccc1Cl (centres undefined),3,-4,nt,14,1
CCC1Oc2ccc(C)cc2N(Cc2cccc(C)c2)C1=O (centres undefined),-1,0,96*,-7,0
COc1ccc(-c2ccc(/C=C3/C(=N)N4C=CSC4=NC3=O)o2)c([N+](=O)[O-])c1,nt,nt,82*,nt,nt
O=C(Cc1ccccc1)NCC(=O)OCC(=O)c1ccc(Cl)cc1,-5,7,nt,20,2
CC(C)C[C@H](NC(=O)c1[nH]cnc1C(=O)Nc1ccc(CNC(=O)OC(C)(C)C)cc1)C(=O)OC(C)(C)C,12,-2,84*,2,5
CC(C)(Cc1ccccc1)/[N+]([O-])=C\c1ccccc1,-1,9,nt,18,-4
O=C(CCc1ccccc1)N[C@@H]1c2ccccc2CC[C@H]1OCc1ccccc1,0,nt,nt,7,1
COCc1ccc(CN2CCCC(CO)(Cc3ccccc3)C2)o1 (centres undefined),-1,10,6,3,-2
Cc1ccc(C)c(NC(=S)N2CCC(NC(=O)C3CCCCC3)CC2)c1,-4,7,nt,11,-1
N#CCCCc1cc2cc(F)ccc2cn1,-2,-23,nt,21,2
COC(=O)CSc1c(-c2ccccc2)c2cc(Cl)ccc2[nH]c1=O,2,15,80*,1,-3
CCOc1ccc2nc(NC(=O)CSc3nc4cccnc4n3C)sc2c1,-1,-2,77*,-13,0
CCSc1nnc(NC(=O)NC(CC)(C(F)(F)F)C(F)(F)F)s1,5,9,90*,-23,-4
CCCCOc1ccc(C2=CSC3=NCCN23)cc1[N+](=O)[O-],7,-20,nt,-17,0
O=C(NCc1cccc(F)c1)C1CCC(=O)N(CC2CCCCC2)C1 (centres undefined),-2,8,nt,-6,-1
COc1ccc(N=C2C(=O)N3c4c(cccc42)C(C)=CC3(C)C)cc1,3,17,79*,7,1
COc1cc(C(=O)OCC(=O)N2CCN(C(C)=O)CC2)ccc1OCC(C)C,-3,6,nt,15,0
CC(Oc1ccccc1)C(=O)NNC(=O)c1ccccn1 (centres undefined),-2,5,-20,-1,0
Clc1cccc(Nc2ncnc3c2cnn3-c2ccccc2)c1,5,-46,99*,-48,0
CCN1C(=O)C(CC(=O)Nc2ccc(OC)cc2)N(CCc2ccccc2)C1=S (centres undefined),-1,-6,8,8,-1
CCOC(=O)c1ccccc1NC(=O)c1cncc(Br)c1,nt,nt,73*,nt,nt
Cc1cc(C)c(C#N)c(N2CCN(CCOc3ccc(Cl)cc3)CC2)n1,-3,-16,75*,3,-2
CCc1ccc(NC(=O)c2ccc3c(c2)C(=O)N(CCOC)C3Nc2ccc(CC)cc2)cc1 (centres undefined),30,-33,94*,-17,28
SMILES,XBP1 UPR activ,Jurkat NFkB inh,CHOP inh,697 NFkB inh,CHOP UPR activ
CCN(CC)C(=O)CSc1nc2ccc(NC(=O)CSc3nnc(COc4ccccc4C)n3C)cc2s1,-1,21,56,9,-4
CCOC(=O)N1CCC(NS(=O)(=O)c2ccc3c(c2)CCN3C(C)=O)CC1,-1,2,73*,-6,-1
COc1ccc(C2N(c3ccc(C)cc3)CCN2c2ccc(C)cc2)cc1O,-1,-28,95*,9,-1
Cc1ccc2nc(-c3ccc(NC(=S)NC(=O)CC(C)C)cc3)sc2c1,8,-85,96*,-89,6
CCOCCCN(C(=O)Cn1nnc(-c2ccc(OC)c(OC)c2)n1)C(C(=O)NCC1CCCO1)c1ccc(F)cc1 (centres undefined),-7,4,nt,4,-1
CCOc1cc(CNCCc2ccc(S(N)(=O)=O)cc2)cc(Cl)c1OCc1ccccc1,9,36,70*,-38,8
COc1cccc(CC2(CO)CCCN(Cc3ccc4c(c3)OCCO4)C2)c1 (centres undefined),-3,4,-7,1,1
COC(=O)/C=C/c1cnc[nH]1,-1,3,nt,-8,2
COc1ccc2[nH]c(=O)c(CN(CC3CCCO3)C(=S)Nc3ccccc3)cc2c1 (centres undefined),0,-4,40,-11,-1
CCn1c(SCC(=O)Nc2nc(-c3ccc(C)cc3)cs2)nnc1-c1ccccc1O,-2,-8,86*,-57,3
COCCCN1C(=O)c2ccc(C(=O)NCc3ccccn3)cc2C1=O,-1,-4,nt,12,-2
Cn1c(=O)c2c(SCC(=O)N3CCCc4ccccc43)nc(CC(C)(C)C)nc2n(C)c1=O,-2,15,84*,-37,4
Cc1ccc(-c2[nH]c3ccccc3c2C(C[N+](=O)[O-])c2ccco2)cc1 (centres undefined),-1,23,89*,-20,-5
O=C1c2ccccc2C(=O)N1/N=C/c1ccc(O)c(O)c1O,nt,nt,-7,nt,nt
COc1ccc(-n2ncc3c(N4CCCCC4)ncnc32)cc1,-9,15,89*,-26,-11
CCc1ccc(NC(=S)N(Cc2cccc(Br)c2)CC2CCC(C(=O)O)CC2)cc1 (centres undefined),3,-3,-7,2,-2
Cc1cc(/C=C2\SC(=S)NC2=O)c(C)n1-c1ccc(O)cc1,-1,5,-38,-2,6
CCOc1ccccc1-c1cc(C(=O)N/N=C/c2cccnc2)c2ccccc2n1,1,-5,nt,22,1
COc1ccccc1C1Nc2cccc3cccc(c23)N1,3,6,87*,-8,1
Cc1ccc(OCC(=O)Nc2ccc3c4c(cccc24)CC3)c(C)c1,7,7,82*,2,1
CCN(CC)c1ccc(S(=O)(=O)N2CCOCC2)cc1NC(=O)COC(=O)/C=C/c1ccc(C)o1,-1,-3,nt,12,5
Cc1nnc(SCC(=O)Nc2ccccc2NC(=O)CSc2nnc(C)s2)s1,-1,1,17,6,0
COc1ccc(C(=O)Nc2ccccc2C(N)=O)cc1,2,-87,-30,-48,2
FC(F)(F)c1cccc(-c2nc3nc(Cl)c(Cl)nc3[nH]2)c1,-5,-37,74*,-12,12
